Here are results for four compounds from paper PMC11861226 (Journal of Cancer Research and Clinical Oncology, 2025).

The conditions of data set [1]: ref Lamba et al. [2021]; Kondo et al. [2022]; Järvinen et al. [2023]; cited from earlier work.
Data set [2] has as its system glioblastoma cancer cell nuclei. Particulars: glioblastoma patients; ref Ho et al. [2022]; cited from earlier work.
Data set [3] in a line: ^68Ga-DOTA-PSMA micro-PET/CT imaging of 22Rv1 xenograft mice. In kind it is in vivo, mouse. The conditions noted are these: mouse, tumor / non-tumor (muscle), iv, 3.7 MBq, total radioactivity. In outline: (§1)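 Tracer was labelled with ⁶⁸Ga (generator eluted with 0.1 mol/l HCl) in sodium acetate buffer, pH 3–4, at 95 °C for 15 min. Male six-week-old nude mice bearing 22Rv1 xenografts received 3.7 MBq via the tail vein. Animal PET/CT imaging followed at multiple time points after injection to track tracer accumulation in tumour and surrounding organs.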

The test system of a further data set is 22Rv1 Xenograft Mice. The data set is described as above. It is filed as in vivo, mouse. The conditions noted are these: PET/CT imaging, 22Rv1 tumor. In outline: as §1
The nature of data set [4]: ^68Ga-DOTA-PSMA organ biodistribution by γ-counter, 22Rv1 xenograft mice. It is filed as in vivo. Particulars: mouse, tumor, iv, 3.7 MBq, total radioactivity. In outline:
(§2)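 Male six-week-old SPF nude mice: normal (n = 15), 22Rv1 xenograft (n = 12) or PC-3 xenograft (n = 12), with three animals per time point. Each received 3.7 MBq i.v. via the tail vein. Tracer was labelled with ⁶⁸Ga (generator eluted with 0.1 mol/l HCl) in sodium acetate, pH 3–4, at 95 °C for 15 min. Mice were killed by cervical dislocation; organs were excised, weighed and γ-counted for %ID/g. Mean ± SD.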

Data set [5] in a line: ^68Ga-DOTA-PSMA organ biodistribution by γ-counter, PC-3 xenograft mice. Particulars: mouse, tumor, iv, 3.7 MBq, total radioactivity. In kind it is in vivo. The procedure, abridged:
as §2

`N[C@@H](Cc1ccc(B(O)O)cc1)C(=O)O` [BPA, Boronophenylalanine]: the water solubility result in data set [1] is “poor water solubility”.
On to “Sodium mercaptoundecahydro-closo-dodecaborate [BSH]”, for which, in data set [1], the water solubility entry was “more water-soluble”.
On to `O=C([O-])CN(CCN(CC(=O)[O-])CC(=O)O)CCN(CC(=O)[O-])CC(=O)O.[Gd+3]` [^157Gd-DTPA], for which the “cancer cell nuclei found to contain the agent” value in data set [2] was 6.1%.
In the case of `O=C(O)CC[C@H](NC(=O)N[C@@H](CCCCNC(=O)[C@H](Cc1ccc2ccccc2c1)NC(=O)CCCCCNC(=O)CN1CCN(CC(=O)O)CCN(CC(=O)O)CCN(CC(=O)O)CC1)C(=O)O)C(=O)O` [^68Ga-DOTA-PSMA, metal not drawn], the tissue to tissue ratio at 2 h in data set [3] was 6.95 ± 0.6. Besides, the “time of peak radiotracer uptake post-injection” value in the data set on 22Rv1 Xenograft Mice was determined as 2 h. Further, the tissue uptake at 2 h amounted to 27.1 ± 2.55 %ID/g in data set [4] and 6.23 ± 0.79 %ID/g in data set [5].

What is called tissue uptake is the percentage of the injected dose found per gram of tissue.
